ChEMBL document CHEMBL3860040, “Purine-Type Compounds Induce Microtubule Fragmentation and Lung Cancer Cell Death through Interaction with Katanin” (J Med Chem, 2016)
Activity calls are given as the source filed them. The calls are words filed in the database; no cut-off is given here.

What was measured:
[1] = Cytotoxicity against human NCI-H1975 cells harboring EGFR T790M mutant assessed as decrease in cell viability after 72 hrs by MTT assay; type: functional, cell-based; conditions: NCI-H1975, 72 h
[2] = target: Katanin p60 ATPase-containing subunit A1 (Homo sapiens) (UniProt O75449); test: Induction of katanin p60 subunit-mediated JNK signaling pathway activation in human NCI-H1975 cells assessed as increase in JNK phosphorylation at T183/Y185 and T221/Y223 residues at 300 nM after 9 hrs by phospho-kinase antibody array method; type: cell-based
Chain of Katanin p60 ATPase-containing subunit A1 (Homo sapiens) (O75449 whole entry, the tested form may be a part): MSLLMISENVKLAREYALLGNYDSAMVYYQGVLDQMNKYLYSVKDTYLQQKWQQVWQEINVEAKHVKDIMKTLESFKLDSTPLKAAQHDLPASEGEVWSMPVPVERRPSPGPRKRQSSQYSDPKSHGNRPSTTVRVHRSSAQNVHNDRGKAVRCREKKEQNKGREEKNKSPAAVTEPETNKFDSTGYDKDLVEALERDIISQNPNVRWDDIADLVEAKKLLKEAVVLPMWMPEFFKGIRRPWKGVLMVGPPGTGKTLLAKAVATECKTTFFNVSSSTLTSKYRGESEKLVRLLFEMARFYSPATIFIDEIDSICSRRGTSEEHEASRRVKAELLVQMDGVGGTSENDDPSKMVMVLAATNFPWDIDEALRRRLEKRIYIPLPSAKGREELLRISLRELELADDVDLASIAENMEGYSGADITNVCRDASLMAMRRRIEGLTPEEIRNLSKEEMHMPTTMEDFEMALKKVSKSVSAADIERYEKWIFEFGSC
How it was run: (§1)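 H1975 cells seeded overnight, exposed to 300 nM for 9 h; DMSO-treated cells as controls. Lysates rocked 30 min at 4 °C and spun at 14,000×g for 30 min. Equal BCA-quantified protein applied to a human phospho-kinase antibody array; spot density measured by densitometry.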

[3] = target: Katanin p60 ATPase-containing subunit A1 (Homo sapiens) (UniProt O75449); test: Induction of katanin p60 subunit-mediated JNK signaling pathway activation in human NCI-H1975 cells assessed as increase in c-Jun phosphorylation at S63 residues at 300 nM after 9 hrs by phospho-kinase antibody array method; type: cell-based; how it was run: as §1
[4] = target: Katanin p60 ATPase-containing subunit A1 (Homo sapiens) (UniProt O75449); test: Induction of katanin p60 subunit-mediated JNK signaling pathway activation assessed as increase in phosphorylation level at T183/Y185 residues in human NCI-H1975 cells at 300 nM after 6 to 12 hrs by immunoblot analysis; type: cell-based
How it was run: (§2)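 H1975 cells treated with 300 nM for 6 h and 12 h, lysed, and phospho-JNK and phospho-c-Jun detected by immunoblot with ECL. Three independent experiments.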

[5] = target: Katanin p60 ATPase-containing subunit A1 (Homo sapiens) (UniProt O75449); test: Induction of katanin p60 subunit-mediated JNK signaling pathway activation assessed as increase in c-Jun phosphorylation level at S63 residues in human NCI-H1975 cells at 300 nM after 6 to 12 hrs by immunoblot analysis; type: cell-based; how it was run: as §2
[6] = target: Katanin p60 ATPase-containing subunit A1 (Homo sapiens) (UniProt O75449); test: Induction of katanin p60 subunit-mediated microtubule fragmentation in human NCI-H1975 cells at 300 nM after 12 hrs by DAPI staining based confocal laser microscopy; type: cell-based
How it was run: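 H1975 cells treated 12 h, fixed in 3.7% cold paraformaldehyde and permeabilized with 0.1% Triton X-100. Stained with anti-α-tubulin at 37 °C for 1 h, then FITC secondary (1:100) at 37 °C for 1 h. Mounted with DAPI and imaged by confocal microscopy.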

[7] = target: Katanin p60 ATPase-containing subunit A1 (Homo sapiens) (UniProt O75449); test: Induction of katanin p60 subunit-mediated microtubule fragmentation in human NCI-H1975 cells assessed as alpha-tubulin level in soluble form at 300 nM after 1 hr by immunoblot analysis (reference value: 37%); type: cell-based
[8] = target: Katanin p60 ATPase-containing subunit A1 (Homo sapiens) (UniProt O75449); test: Induction of katanin p60 subunit-mediated microtubule fragmentation in human NCI-H1975 cells assessed as alpha-tubulin level in polymer form at 300 nM after 1 hr by immunoblot analysis (reference value: 63%); type: cell-based
[9] = target: Katanin p60 ATPase-containing subunit A1 (Homo sapiens) (UniProt O75449); test: Induction of katanin p60 subunit-mediated microtubule fragmentation in human NCI-H1975 cells assessed as alpha-tubulin level in soluble form at 600 nM after 1 hr by immunoblot analysis (reference value: 37%); type: cell-based
[10] = target: Katanin p60 ATPase-containing subunit A1 (Homo sapiens) (UniProt O75449); test: Induction of katanin p60 subunit-mediated microtubule fragmentation in human NCI-H1975 cells assessed as alpha-tubulin level in polymer form at 600 nM after 1 hr by immunoblot analysis (reference value: 63%); type: cell-based
[11] = target: Katanin p60 ATPase-containing subunit A1 (Homo sapiens) (UniProt O75449); test: Induction of katanin p60 subunit-mediated microtubule fragmentation in human NCI-H1975 cells assessed as alpha-tubulin level in soluble form at 300 nM after 12 hrs by gel filtration chromatography/immunoblot analysis; type: cell-based
How it was run: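 H1975 cells treated with 300 nM or vehicle for 12 h; soluble extracts made in IP lysis buffer. Run on a Toyopearl HW-65F gel filtration column equilibrated in IP lysis buffer, collecting 0.5 mL fractions. Fractions separated by 10% SDS–PAGE and α-tubulin detected by immunoblot.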

[12] = target: Katanin p60 ATPase-containing subunit A1 (Homo sapiens) (UniProt O75449); test: Binding affinity to katanin p60 subunit in human NCI-H1975 cell lysate using biotin-labeled compound preincubated for 24 hrs followed by streptavidin-conjugated beads addition measured after 2 hrs by immunoblot analysis; type: cell-free
How it was run: (§3)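 H1975 lysate incubated 24 h with biotinylated probe or with a purine-free linker as control. Bound proteins detected by immunoblot; three independent experiments.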

[13] = target: Katanin p80 WD40 repeat-containing subunit B1 (Homo sapiens) (UniProt Q9BVA0); test: Binding affinity to katanin p80 subunit in human NCI-H1975 cell lysate using biotin-labeled compound preincubated for 24 hrs followed by streptavidin-conjugated beads addition measured after 2 hrs by immunoblot analysis; type: cell-free; how it was run: as §3
Chain of Katanin p80 WD40 repeat-containing subunit B1 (Homo sapiens) (Q9BVA0 whole entry): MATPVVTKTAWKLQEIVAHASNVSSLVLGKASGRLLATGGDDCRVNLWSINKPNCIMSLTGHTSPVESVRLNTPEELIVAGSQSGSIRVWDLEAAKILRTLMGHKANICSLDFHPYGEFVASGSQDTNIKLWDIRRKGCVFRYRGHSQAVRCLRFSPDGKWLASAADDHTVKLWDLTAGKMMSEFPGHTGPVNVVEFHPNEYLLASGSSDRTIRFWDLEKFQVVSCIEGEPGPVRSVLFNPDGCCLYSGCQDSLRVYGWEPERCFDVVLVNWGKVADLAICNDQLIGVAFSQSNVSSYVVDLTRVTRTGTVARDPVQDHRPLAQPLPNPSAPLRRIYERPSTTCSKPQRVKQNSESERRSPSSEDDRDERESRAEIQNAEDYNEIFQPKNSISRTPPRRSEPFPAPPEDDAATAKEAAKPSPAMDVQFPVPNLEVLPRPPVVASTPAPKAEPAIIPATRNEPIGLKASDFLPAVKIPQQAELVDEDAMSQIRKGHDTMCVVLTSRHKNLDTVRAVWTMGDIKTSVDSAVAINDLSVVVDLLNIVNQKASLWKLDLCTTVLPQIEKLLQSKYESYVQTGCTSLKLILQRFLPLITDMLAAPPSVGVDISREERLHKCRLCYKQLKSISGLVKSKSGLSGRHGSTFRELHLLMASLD

CCOc1ccc(-c2nc(C(N)=O)c3[nH]c(=O)n(-c4cccc(C(=O)NCCCCCNC(=O)OC(C)(C)C)c4)c3n2)cc1
IC50 [1]: > 10 µM

CCOc1ccc(-c2nc(C(N)=O)c3[nH]c(=O)n(-c4ccccc4OC)c3n2)cc1
Activity [2]: Active
Activity [3]: Active
Activity [4]: Active
Activity [5]: Active
Activity [6]: Active
Activity [7]: 68%
Activity [8]: 32%
Activity [9]: 75%
Activity [10]: 25%
Activity [11]: Active

CCOc1ccc(-c2nc(C(N)=O)c3[nH]c(=O)n(-c4cccc(C(=O)O)c4)c3n2)cc1
IC50 [1]: 7.91 µM

CCCCOc1ccc(-c2nc(C(N)=O)c3[nH]c(=O)n(-c4ccccc4OC)c3n2)cc1
IC50 [1]: 4.66 µM

COC(=O)c1cccc(-n2c(=O)[nH]c3c(C(N)=O)nc(-c4ccc(-c5ccccc5)cc4)nc32)c1
IC50 [1]: > 20 µM

CCOc1ccc(-c2nc(C(N)=O)c3[nH]c(=O)n(-c4cccc(C(=O)NCCCCCNC(=O)CCCC[C@@H]5SC[C@@H]6NC(=O)N[C@@H]65)c4)c3n2)cc1
IC50 [1]: 26.3 µM
Activity [12]: Active
Activity [13]: Active

CCCCCCOc1ccc(-c2nc(C(N)=O)c3[nH]c(=O)n(-c4ccccc4OC)c3n2)cc1
IC50 [1]: > 5 µM
